Tests used:
Trichoplusia ni [1] = conditions: in vivo, 24 h
Trichoplusia ni [2] = experiment: Feeding deterrent activity against freshly molted third-instar larval stage of Trichoplusia ni (cabbage looper) in compound pretreated cabbage leaves after 3 to 5 hr by leaf disk choice bioassay; assay type: functional, organism-based
In short: (§1)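 Leaf-disk choice test on greenhouse cabbage (Stonehead) leaves from 5-6-week plants. Freshly molted third-instar T. ni from a diet-reared colony (>50 generations) were starved 4-5 h. One disk had 10 μL test solution painted on each side, the other carrier solvent only. There were 25 larvae per treatment. Run ended at ~50% control disk eaten (3-5 h). Deterrence = (C−T)/(C+T)×100 from consumed areas.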

Trichoplusia ni [3] = experiment: Feeding deterrent activity against freshly molted third-instar larval stage of Trichoplusia ni (cabbage looper) in compound pretreated cabbage leaves at 50 ug/cm2 after 3 to 5 hr by leaf disk choice bioassay; assay type: functional
In short: as §1

Trichoplusia ni [4] = experiment: Oviposition deterrent activity against adult female Trichoplusia ni (cabbage looper) moths introduced along with male moths into oviposition cage containing compound pretreated cabbage leaves assessed as eggs laying on the leaf disks at 0.25% after 48 hr; assay type: functional
In short: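 Choice test: one male and one female moth were caged with a control and a treated cabbage leaf (~100-110 cm²). Each side was sprayed with 0.5 mL MeOH or methanolic test solution at 0.25%. Values are mean ± SE, N = 35-40.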

Structure (SMILES)	mortality (Trichoplusia ni [1]) [%]	DC50 (Trichoplusia ni [2]) [microg/cm2]	Activity (Trichoplusia ni [3]) [%]	Activity (Trichoplusia ni [4]) [%]
COc1cccc(OCCC(C)C)c1 [1-isopentyloxy-3-methoxybenzene]	30	29	89	30
C=CCc1cccc(OC)c1OC	17	15.5	100	32
CCCCOc1ccc2c(c1)CC(C)O2 (configuration not stated)	1	16	100	-12
CCCOc1ccc2c(c1)CC(C)O2 (configuration not stated)	1	16	100	-12
C=CCOc1ccccc1OCCC [1-allyloxy-2-propoxybenzene]	10	12	96	12
C=CCc1cc(OCCCC)ccc1OCCC(C)C	27	15	83	20
C=CCc1cc(OCCC)ccc1OCC	3.3	22	66	64
C=CCOc1cccc(OC)c1	33	34	66	9
C=CCc1ccc(OCCCC)c(OC)c1 [N-BUTYLEUGENOL]	15	12	92	34
C=CCc1ccc(OCCC)c(OC)c1 [PROPYLEUGENOL]	37	19	84	29
C=CCc1cccc(OCCC)c1OC	17	15.5	100	32
C=CCc1cc(OCCC)ccc1OCCC	17	33	65	21
C=CCc1ccc(OCCC(C)C)c(OC)c1 [ISOPENTYLEUGENOL]	28	25	86	9
CCCOc1ccc(OCC)cc1 [4-ETHOXY-1-PROPOXYBENZENE]	17	33.3	100	10
C=CCc1cccc(OCCC)c1OCC	27	20	100	31
C=CCc1cc(OC)ccc1OCCC(C)C	27	15	83	20
C=CCc1cc(OCCCC)ccc1O	3.3	57	51	51
C=CCc1cc(OCCC(C)C)ccc1OCCC	17	33	65	21
C=CCc1cccc(OCCCC)c1OCC	27	20	100	31

Structure (SMILES)	mortality (Trichoplusia ni [1]) [%]	DC50 (Trichoplusia ni [2]) [microg/cm2]	Activity (Trichoplusia ni [3]) [%]	Activity (Trichoplusia ni [4]) [%]
C=CCc1cc(OCCC)ccc1OC	17	19	68	37
C=CCc1cc(OCC)ccc1OC	17	19	68	37
C=CCc1cc(OCC)ccc1OCCC(C)C	27	15	83	20
C=CCc1cc(OCCC)ccc1O	3.3	57	51	51
COc1ccc2c(c1)CC(C)O2 (configuration not stated)	1	16	100	-12
C=CCc1cccc(OCC)c1OC	17	15.5	100	32
C=CCc1cccc(OCCCC)c1OC	17	15.5	100	32
CC(C)CCOc1ccc2c(c1)CC(C)O2 (configuration not stated)	1	16	100	-12
CCOc1ccc2c(c1)CC(C)O2 (configuration not stated)	1	16	100	-12
C=CCc1cc(OCCC(C)C)ccc1OCCC(C)C	27	15	83	20
C=CCc1cccc(OCC)c1OCC	27	20	100	31
CCN(CC)C(=O)c1cccc(C)c1 [DIETHYLTOLUAMIDE]	7	47	60	23
C=CCc1cccc(OCCC)c1O	17	20.6	100	7
C=CCOc1ccccc1OCCCC [1-allyloxy-2-butoxybenzene]	19	17	92	35
C=CCc1cccc(OCCC(C)C)c1O	17	20.6	100	7
C=CCc1cc(OC)ccc1OC	17	20	80	14
C=CCc1cc(OCC)ccc1O	3.3	57	51	51
C=CCc1cc(OCCCC)ccc1OCC	3.3	22	66	64
C=CCc1cc(OCC)ccc1OCCC	17	33	65	21
